Source: ChEMBL document CHEMBL4257525, “Synthesis and biological evaluation of new 3-amino-2-azetidinone derivatives as anti-colorectal cancer agents” (Medchemcomm, 2018)

Test system: SW48
Experiment: Antiproliferative activity against human SW48 cells after 72 hrs by MTT assay
Assay type: functional, cell-based
Details: SW48, 72 h
In short: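 SW48 colorectal adenocarcinoma cells grown in RPMI-1640 with 10% FBS, 2 mM L-glutamine and penicillin/streptomycin at 37 °C, 5% CO2. 8000 cells per well exposed to a range of compound concentrations (in DMSO) for 72 h. MTT then added for 2 h at 37 °C, formazan solubilized, absorbance read at 570 nm. Triplicates in three independent experiments. IC50 from a four-parameter logistic fit against 0.1% DMSO controls.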

Point of comparison: `COc1ccc([C@H]2[C@H](NC(=O)C3CCCCC3)C(=O)N2c2cc(OC)c(OC)c(OC)c2)cc1O` (relative stereo), IC50 244 nM. Against it:
- COc1ccc([C@H]2[C@H](NC(=O)c3ccc(Cl)cc3)C(=O)N2c2cc(OC)c(OC)c(OC)c2)cc1O — within 1.5-fold, 271 nM
- COc1ccc(C(=O)N[C@@H]2C(=O)N(c3cc(OC)c(OC)c(OC)c3)[C@H]2c2ccc(OC)c(O)c2)cc1 (relative stereo) — 2.3-fold lower, 108 nM
- COc1ccc([C@H]2[C@H](NC(=O)[C@H](C)N)C(=O)N2c2cc(OC)c(OC)c(OC)c2)cc1O (relative stereo) — 2.7-fold lower, 90.6 nM
- COc1ccc([C@H]2[C@H](NC(C)=O)C(=O)N2c2cc(OC)c(OC)c(OC)c2)cc1O (relative stereo) — 17-fold lower, 14 nM
- COc1ccc([C@H]2[C@H](NC(=O)c3cc(OC)c(OC)c(OC)c3)C(=O)N2c2cc(OC)c(OC)c(OC)c2)cc1O (relative stereo) — 2.3-fold higher, 564 nM
- COc1ccc([C@H]2[C@H](NC(=O)Cc3c[nH]c4ccccc34)C(=O)N2c2cc(OC)c(OC)c(OC)c2)cc1O (relative stereo) — 4.9-fold lower, 49.4 nM
- COc1ccc([C@H]2[C@H](NC(=O)c3ccc4ccccc4c3)C(=O)N2c2cc(OC)c(OC)c(OC)c2)cc1O (relative stereo) — within 1.5-fold, 220 nM
- COc1ccc([C@H]2[C@H](NC(=O)c3ccc(F)cc3)C(=O)N2c2cc(OC)c(OC)c(OC)c2)cc1O (relative stereo) — 1.6-fold higher, 384 nM
- COc1ccc([C@H]2[C@H](NC(=O)c3ccco3)C(=O)N2c2cc(OC)c(OC)c(OC)c2)cc1O (relative stereo) — 13-fold lower, 18.6 nM

Test system: not listed separately
Experiment: Inhibition of porcine brain tubulin polymerization measured for 15 mins by spectrophotometric method
Parameters: species or system Sus scrofa
Details: not given
In short: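 Lyophilized purified tubulin resuspended at 2.5 mg mL-1 in assembly buffer (80 mM PIPES pH 6.9, 1 mM MgCl2, 2 mM EGTA, 10% glycerol), mixed with 1 mM GTP and varying compound concentrations; 0.2% v/v DMSO vehicle control. Assembly read at 340 nm, 37 °C. IC50 = concentration inhibiting polymerization by 50%, from four-parameter logistic fit.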

In the case of `COc1ccc([C@H]2[C@H](NC(C)=O)C(=O)N2c2cc(OC)c(OC)c(OC)c2)cc1O` (relative stereo), the IC50 is reported as 5050 nM.
